In the library only some 3.5% were active in any assay of this set; here they are far more common.
RGS4 act: RGS4 potentiation or activation | HEK293 M3R/inducible RGS4, carbachol calcium flux Fluo4; stronger effect = lower value | hit rate 0.92% among 310,000 | B-score at 10 µM;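 active = B-score of the integrated calcium signal more than 4 SD below the library mean, with starting fluorescence not abnormally high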;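 note: negative B-score means reduced calcium response which marks RGS4 activation or potentiation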
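test system = M3R-expressing HEK293 line, RGS4 induced by doxycycline | probe or stimulus = carbachol at ECmax as muscarinic agonist stimulus | timing = dye loading 30 min 37 °C, buffer rest 30 min RT | signal = calcium dye Fluo4 fluorescence | evaluation = B score from integrated fluorescence ratio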
MrgX1 allo act: allosterically activates human MrgX1 receptor signaling; MrgX1-HEK293, Fluo-4 calcium flux, FDSS; stronger effect = higher value; B-score at 10 µM; hit rate 0.63% among 310,000;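 active = plate-corrected calcium response at least 3 library SD above typical, normal starting fluorescence, not activating the receptor alone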;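 note: compound read alongside a low EC10 to EC30 dose of BAM8-22 agonist; peak minus trough fluorescence over baseline measured at the second addition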
RGS4 inh: inhibitors of human RGS4 | B-score at 10 µM | P49798 | hit rate 0.45% among 310,000 | HEK293 M3R/RGS4 inducible, Fluo-4 calcium flux; stronger effect = higher value; triggered by carbachol at its EC20;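 active = B-score, a plate-corrected calcium signal, over three deviations above library mean, with baseline fluorescence within five deviations of library mean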;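 note: RGS4 expression induced by doxycycline in cells with stable M3 receptor; B-score is computed from the integrated fluorescence ratio over baseline after carbachol; higher B-score means a larger calcium signal and so more RGS4 inhibition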
Target sequence (P49798 whole entry, looked up): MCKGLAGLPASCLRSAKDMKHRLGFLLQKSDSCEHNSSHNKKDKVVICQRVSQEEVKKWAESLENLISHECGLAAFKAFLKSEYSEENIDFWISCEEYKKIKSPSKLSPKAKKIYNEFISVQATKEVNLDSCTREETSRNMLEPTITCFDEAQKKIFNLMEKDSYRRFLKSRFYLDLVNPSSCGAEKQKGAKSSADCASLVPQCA
MrgX1 antag: blocks BAM8-22 activation of human MrgX1 receptor; MRGX1-HEK293 calcium flux, Fluo-4, BAM8-22 antagonism; stronger effect = lower value; B-score at 10 µM; hit rate 1.3% among 310,000; AID 588676;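 active = calcium-response B-score plate-corrected more than 3 library SD below zero, starting fluorescence within 5 deviations, no agonist response on first addition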;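 note: peak minus trough fluorescence over baseline after final BAM8-22 challenge near maximal dose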
MrgX1 ag: agonists of human MrgX1 receptor. B-score at 10 µM. MrgX1-HEK293 cells, Fluo-4 calcium fluorescence, agonist mode; stronger effect = higher value. AID 588627. hit rate 0.44% among 310,000;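 active = calcium response B-score plate-corrected fluorescence ratio at least 3 library SD, with starting fluorescence B-score inside 5 SD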
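Test system: Stable human MrgX1 HEK293 cell line | Schedule: Overnight plating before 1 h dye loading | Read-out basis: Baseline-normalised fluorescence change ratio, B-scored | Detection: Kinetic calcium dye fluorescence, Fluo-4 NW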
MrgX1 ag reconf: human MrgX1 agonism, re-confirmation screen; shares compounds with MrgX1 ag; MrgX1-HEK293, Fluo-4 calcium fluorescence, FDSS; activation, % at 10 µM; hit rate 78% among 600;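 active = calcium signal rise, corrected for plate position, at least 3 library SD high, with starting brightness within 5 such deviations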
HEK293 Ca flux: activity in parental HEK293 cells lacking MrgX1; fluorescence ratio F(max-min)/F0 at 10 µM; hit rate 2% among 4,000; shares compounds with MrgX1 antag; Fluo-4 calcium fluorescence, FDSS;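 active = duplicate-averaged calcium fluorescence ratio at least three times the standard deviation of buffer wells, a nonspecific response in parental cells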
HEK293 Ca counter: counter-screen for MrgX1 allosteric activators: effect in parental HEK293 cells; parental HEK293 calcium flux, Fluo-4 fluorescence ratio; stronger effect = higher value; hit rate 0.4% among 4,000; fluorescence ratio F(max-min)/F0 at 10 µM; shares compounds with MrgX1 antag;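 active = calcium fluorescence ratio, averaged over duplicates, at least 3 SD of the buffer-well ratio, meaning a nonspecific response in receptor-free cells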;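 note: untransfected parental HEK293 lacking MrgX1 used as counterscreen for MrgX1 allosteric activators; fluorescence change taken during the second addition on a kinetic imager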
HEK293 Ca cntr2: activity in parental HEK293 cells lacking MrgX1 receptor; shares compounds with MrgX1 antag; Fluo-4 calcium fluorescence (FDSS); stronger effect = higher value; fluorescence ratio F(max-min)/F0 at 10 µM; hit rate 8.7% among 4,000;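 active = calcium fluorescence ratio at least three times the spread of buffer wells, meaning a non-specific response in parental cells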
The depositor's hits bear a star; i = inactive; nt = no result shown.

SMILES	RGS4 act	MrgX1 allo act	RGS4 inh	MrgX1 antag	MrgX1 ag	MrgX1 ag reconf	HEK293 Ca flux	HEK293 Ca counter	HEK293 Ca cntr2
Cc1c(Br)c([N+](=O)[O-])nn1C(C)C(=O)NCc1cccs1 (stereo not given)	i	i	i	i	i	nt	nt	nt	nt
CCCOc1ccc(-c2csc3ncn(Cc4ccc(C(=O)O)cc4)c(=O)c23)cc1	i	i	i	i	32*	204%*	i	i	i
Cc1ccc(NS(=O)(=O)c2ccc(C(=O)N3CC(C)OC(C)C3)cc2)cc1 (stereo not given)	i	i	i	i	29*	151%*	i	i	i
O=C(/C=C/c1ccccc1)NC(=S)NNC(=O)Cc1cccs1	i	i	i	i	71*	262%*	i	i	73*
CC1CCCC(NC(=O)c2ccc(F)c(S(=O)(=O)N3CCOCC3)c2)C1C (stereo not given)	i	i	i	i	i	nt	nt	nt	nt
Cc1ccnc(N2CCC(C(=O)Nc3ccc(Oc4ccccc4)cc3)CC2)n1	i	i	i	i	i	nt	nt	nt	nt
COc1cc(/C=C2\SC(=S)N(NS(=O)(=O)c3ccc(C)cc3)C2=O)ccc1O	-7.7*	i	i	i	116*	555%*	0.38*	i	149*
CCn1c(SCC(=O)Nc2nc(C)c(C)s2)nc2cccnc21	i	i	i	i	i	nt	nt	nt	nt
CC(=O)N1CCN(C(=O)COc2ccc(Br)cc2)CC1	i	i	i	i	i	nt	nt	nt	nt
CC1CCC(C(=O)c2c(O)c3ccccc3oc2=O)CC1 (stereo not given)	i	i	i	i	69*	282%*	i	i	84*
COc1cccc(-c2nnc(NC(=O)c3cccc(F)c3)o2)c1	i	i	i	i	28*	686%*	i	i	107*
Cc1cc(N2CCN(c3ccccc3)CC2)nc(N)n1	i	i	i	i	43*	252%*	i	i	i
Nc1c(C(=O)c2ccc(Cl)cc2)sc2nsc(SCCN3CCOCC3)c12	i	i	i	i	39*	i	0.48*	i	104*
CN(CCc1ccccn1)C(=O)CC1C(=O)NCCN1Cc1cccc(F)c1 (stereo not given)	i	i	i	i	i	nt	nt	nt	nt
CSc1ccccc1OCc1cc(C(=O)N2CCc3c(Cl)cccc3C2)no1	i	i	i	i	i	nt	nt	nt	nt
O=C(O)CC/C(=N/Nc1ncc(C(F)(F)F)cc1Cl)C(=O)O	i	i	i	i	i	nt	nt	nt	nt
COc1ccc(C)cc1N(CC(=O)N1CCCCCC1)S(=O)(=O)c1ccc(C)cc1	i	i	i	i	37*	198%*	i	i	i
COc1ccc(N=Cc2sc(O)c3ccccc23)cc1	i	i	i	i	44*	i	0.57*	i	121*
CC(=O)N1CCC(N(CCCOC(C)C)S(=O)(=O)c2ccc([N+](=O)[O-])cc2)CC1	i	i	i	i	i	nt	nt	nt	nt
Cc1onc(-c2ccccc2)c1C(=O)NNC(=S)NC(=O)/C=C/c1ccccc1	i	i	i	i	95*	455%*	i	i	72*
CSc1ncccc1C(=O)NCCc1ccc(S(N)(=O)=O)cc1	i	i	i	i	33*	i	i	i	i
Cc1cc(N2CCOCC2)nc(N)n1	i	i	i	i	73*	275%*	i	i	78*
CCN(CC)c1nc2c(c(=O)n(C)c(=O)n2C)n1CCCc1ccccc1	i	i	i	i	i	nt	nt	nt	nt
CCOC(=O)C1=NN(C(C)=O)C2(CC(=O)N(c3ccc(C)c(C)c3)C2=O)C1 (stereo not given)	i	i	i	i	i	nt	nt	nt	nt
